Measured values: paper PMC7480498 (Journal of Extracellular Vesicles, 2020)

Legend:
[1] = In vivo toxicity: body weight and H&E staining of major organs; design: species or system nude mice
How it was run: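 BALB/c nude mice bearing subcutaneous axillary A549 xenografts (5 × 10^6 cells) were randomised at mean 80 mm3 into six groups (n = 10). Test formulations were given intravenously every two days for five doses, at 2 mg/kg and 0.8 mg/kg of the two loaded agents. One free-agent control was given by oral gavage at 20 mg/kg over 6 days. Body weight was measured every two days. At the end of treatment, one mouse per group was sacrificed, and heart, liver, spleen, lung and kidney were fixed in 4% paraformaldehyde, sectioned and stained with H&E.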

[2] = Safety evaluation: blood biochemical indices; assay type: in vivo, ICR mice; settings: normal mice, n = 3
How it was run: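 ICR mice (20–22 g) were randomly divided into six groups and given the treatments used previously. Blood biochemical indices were then assessed.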

Compound: COc1cccc2c1C(=O)c1c(O)c3c(c(O)c1C2=O)C[C@@](O)(C(=O)CO)C[C@@H]3O[C@H]1C[C@H](N)[C@H](O)[C@H](C)O1 [Free DOX, doxorubicin]
- body weight ([1]; A549 tumour-bearing nude mice during treatment): substantial weight loss
- cardiac tissue histology (H&E) ([1]; nude mice bearing subcutaneous A549 tumour): noticeable cardiac tissue degeneration
- level of serum creatine kinase [2]: significantly elevated
